Assay results as given in ChEMBL document CHEMBL4368903, “Identification of GSK3186899/DDD853651 as a Preclinical Development Candidate for the Treatment of Visceral Leishmaniasis” (J Med Chem, 2019).
In brackets after ≈: the same amount, converted by molar mass.

How the values were obtained:
Leishmania donovani [1] = assay: Antileishmanial activity against Leishmania donovani […] in human THP1 cells by intramacrophage assay; format: functional, organism-based; settings: for EC50: Leishmania donovani, THP-1
[2] = Kinetic aqueous solubility of the compound in phosphate buffer at pH 7.4 by CLND assay; format: physicochemical; settings: for solubility kinetic: phosphate buffer, read-out: Kinetic_solubility; for Kinetic_solubility: buffer
How it was run: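 From 10 mM DMSO stock diluted 1:20 into pH 7.4 PBS, equilibrated 1 h at RT, filtered. Filtrate quantified by calibrated flow-injection CLND. Dynamic range 1–500 μM.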

[3] = Solubility of compound in fasted simulated intestinal fluid at 1 mg after 4 hrs by HPLC-UV analysis; format: physicochemical; settings: for solubility at 4 h: fasted simulated intestinal fluid; for solubility: 4 h
How it was run: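 1 mg solid shaken in 1 mL FaSSIF (3 mM sodium taurocholate, 0.75 mM lecithin, phosphate buffer pH 6.5) at 900 rpm for 4 h at room temperature, then filtered. Supernatant quantified by HPLC-UV against single-point DMSO calibration. Range 1–1000 μg/mL.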

THP-1 = assay: Cytotoxicity against human THP1 cells; format: cell-based
[4] = Intrinsic clearance in CD1 mouse liver microsomes at 0.5 uM after 3 to 30 mins in presence of NADPH by UPLC-MS/MS analysis; format: ADME, Microsome
How it was run: (§1)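 0.5 μM compound with female CD1 mouse or human liver microsomes, started with excess NADPH in 50 mM potassium phosphate pH 7.4. Aliquots at 0, 3, 6, 9, 15 and 30 min quenched in acetonitrile with internal standard. UPLC-MS/MS; rate constant from exponential decay of compound/IS ratio. Verapamil as positive control.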

HepG2 = assay: Cytotoxicity against human HepG2 cells; format: cell-based
[5] = Intrinsic clearance in human liver microsomes at 0.5 uM after 3 to 30 mins in presence of NADPH by UPLC-MS/MS analysis; format: ADME, Microsome; how it was run: as §1
[6] = Lipophilicity, log D of the compound at pH 7.4 assessed as chromatographic hydrophobicity index; format: physicochemical; settings: buffer
How it was run: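 Reversed-phase C18 HPLC with fast acetonitrile gradient. CHI taken from gradient retention time via a calibration line of standards. ChromLogD = 0.0857 × CHI − 2.00.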

[7] = Dissociation constant, pKa of the compound by UV-spectroscopy; format: physicochemical
How it was run: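 Sirius T3 acid–base titration with UV read-out: 5 μL of 10 mM sample, absorbance over 54 pH values in about 5 min. Methanol cosolvent with Yasuda–Shedlovsky extrapolation used when precipitation occurred.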

Leishmania donovani [8] = assay: Antileishmanial activity against Leishmania donovani axenic amastigote; format: functional, organism-based
[9] = Fraction unbound in CD1 mouse plasma at 10 ug/ml after 15 mins by UPLC-MS/MS analysis; format: ADME, cell-free
[10] = Fraction unbound in human plasma at 10 ug/ml after 15 mins by UPLC-MS/MS analysis; format: ADME, cell-free
Leishmania donovani [11] = assay: Antileishmanial activity against Leishmania donovani LV9 amastigotes infected in BALB/c mouse assessed as suppression of parasite load within liver at 100 mg/kg, po administered bid for 5 days relative to control; format: functional
How it was run: (§2)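 Female BALB/c mice, 5 per group, infected i.v. with about 2×10^7 L. donovani LV9 amastigotes harvested from infected hamster spleen. Oral dosing starts day 7 post-infection, in 0.5% HPMC/0.4% Tween 80/0.5% benzyl alcohol, or 10% DMSO/60% PEG400/30% water for the 5-day 50 mg/kg regimen. Dosing solutions made fresh daily. Killed day 14 (5-day) or 19 (10-day). Liver smears give LDU (amastigotes/500 nucleated cells × organ weight). Mean LDU compared with vehicle control gives % suppression.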

Leishmania donovani [12] = assay: Antileishmanial activity against Leishmania donovani LV9 amastigotes infected in BALB/c mouse assessed as suppression of parasite load within liver at 10 mg/kg, po administered bid for 10 days relative to control; format: functional; how it was run: as §2
Leishmania donovani [13] = assay: Antileishmanial activity against Leishmania donovani LV9 amastigotes infected in BALB/c mouse assessed as suppression of parasite load within liver at 25 mg/kg, po administered bid for 10 days relative to control; format: functional; how it was run: as §2
Leishmania donovani [14] = assay: Antileishmanial activity against Leishmania donovani LV9 amastigotes infected in BALB/c mouse assessed as suppression of parasite load within liver at 50 mg/kg, po administered bid for 10 days relative to control; format: functional; how it was run: as §2
[15] = Mean AUClast in Sprague-Dawley rat at 10 mg/kg, po measured up to 24 hrs by UPLC-MS/MS analysis; format: ADME, organism-based; design: dose 10 mg/kg, time < 24 hr, route oral; settings: in vivo
How it was run: (§3)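 Male Sprague–Dawley rats (n=3) given oral gavage as 1% methylcellulose suspension at 10, 100 or 300 mg/kg. Tail-vein blood at 0.25–24 h into K-EDTA, diluted in 0.1N Hepes and stored at −20 °C. Protein precipitation, then LC-MS/MS (range 2.90–2860 ng/mL). AUC0–t by linear up-log down trapezoidal rule.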

[16] = Mean AUClast in Sprague-Dawley rat at 100 mg/kg, po measured up to 24 hrs by UPLC-MS/MS analysis; format: ADME, organism-based; design: dose 100 mg/kg, time < 24 hr, route oral; settings: in vivo; how it was run: as §3
[17] = Mean AUClast in Sprague-Dawley rat at 300 mg/kg, po measured up to 24 hrs by UPLC-MS/MS analysis; format: ADME, organism-based; design: dose 300 mg/kg, time < 24 hr, route oral; settings: in vivo; how it was run: as §3
[18] = AUClast in BALB/c mouse at 10 mg/kg, po measured up to 24 hrs by UPLC-MS/MS analysis; format: ADME, organism-based; design: time < 24 hr, dose 10 mg/kg, route oral; settings: in vivo
How it was run: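 Female Balb/c mice (n=3) dosed orally in 10% (v/v) DMSO, 60% PEG 400, 30% deionized water. AUC0–last (to last measurement) derived from the mean blood concentration–time curve.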

[19] = Cmax in BALB/c mouse at 10 mg/kg, po measured up to 24 hrs by UPLC-MS/MS analysis; format: ADME, organism-based; design: dose 10 mg/kg, route oral; settings: in vivo
How it was run: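 Single oral dose to female Balb/c mice (n=3) in 10% DMSO/60% PEG400/30% water. Blood sampled at 0.08–24 h and mixed with two volumes of water. Compound quantified by UPLC-MS/MS. Parameters taken from the mean blood concentration–time curve.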

[20] = Blood clearance in BALB/c mouse at 10 mg/kg, […] measured up to 24 hrs by UPLC-MS/MS analysis; format: ADME, organism-based; settings: whole blood
[21] = Volume of distribution at steady state in BALB/c mouse at 10 mg/kg, po measured up to 24 hrs by UPLC-MS/MS analysis; format: ADME, organism-based; settings: in vivo
How it was run: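 Female Balb/c mice (n = 3) were dosed in 10% (v/v) DMSO, 60% PEG 400 and 30% deionized water. Compound in blood was quantified by UPLC-MS/MS, and parameters were derived from the mean blood concentration–time curve.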

[22] = Oral bioavailability in BALB/c mouse at 10 mg/kg measured up to 24 hrs by UPLC-MS/MS analysis; format: ADME, organism-based; settings: in vivo
Leishmania donovani [23] = assay: Antileishmanial activity against Leishmania donovani LV9 amastigotes infected in BALB/c mouse assessed as suppression of parasite load within liver at 50 mg/kg, po administered bid for 5 days relative to control; format: functional; how it was run: as §2
[24] = Permeability of the compound by artificial membrane permeability assay; format: ADME; settings: PAMPA; read-out: permeability

COc1nc(N[C@H]2CC[C@H](NS(=O)(=O)CCC(F)(F)F)CC2)nc2[nH]nc(N3CCOCC3)c12
EC50 (Leishmania donovani [1]): 1.26 µM | solubility kinetic [2]: 311 µM (≈ 158 µg/mL) | solubility at 4 h [3]: 53 µg/mL (≈ 104 µM)

CC(C)Cc1n[nH]c2nc(N[C@H]3CC[C@H](NC(=O)Cc4ccccc4)CC3)ncc12
EC50 (Leishmania donovani [1]): > 50.1 µM | EC50 (THP-1): > 50.1 µM | CLH [4]: 9.5 mL/min/g | EC50 (HepG2): 50.1 µM | CLH [5]: 1.9 mL/min/g

CC1COCCN1c1n[nH]c2nc(N[C@H]3CC[C@H](NS(=O)(=O)CCC(F)(F)F)CC3)ncc12 (stereo in doubt; 37)
EC50 (Leishmania donovani [1]): 2 µM | Kinetic_solubility [2]: >= 292 uM | solubility [3]: 118 µg/mL (≈ 240 µM)

O=S(=O)(CCC(F)(F)F)N[C@H]1CC[C@H](Nc2ncc3c(C4CCOCC4)n[nH]c3n2)CC1
EC50 (Leishmania donovani [1]): 3.16 µM | solubility kinetic [2]: 35 µM (≈ 16.7 µg/mL) | chromatographic logD [6]: 3.2

O=S(=O)(CCC(F)(F)F)N[C@H]1CC[C@H](Nc2ncc3c(-c4cncnc4)n[nH]c3n2)CC1
EC50 (Leishmania donovani [1]): 6.31 µM | solubility kinetic [2]: 11 µM (≈ 5.18 µg/mL) | chromatographic logD [6]: 3

O=S(=O)(CCC(F)(F)F)N[C@H]1CC[C@H](Nc2ncc3c(N4CCOCC4)n[nH]c3n2)CC1
EC50 (Leishmania donovani [1]): 3.16 µM | solubility kinetic [2]: 259 µM (≈ 124 µg/mL) | chromatographic logD [6]: 3 | solubility at 4 h [3]: 7 µg/mL (≈ 14.7 µM) | pKa [7]: 3.7

COc1nc(N[C@H]2CC[C@H](NS(=O)(=O)CC3CCCO3)CC2)nc2[nH]nc(N3CCOCC3)c12 (stereo in doubt; 34)
pEC50 (Leishmania donovani [1]): 5.4 | solubility kinetic [2]: 412 µM (≈ 204 µg/mL) | solubility at 4 h [3]: 283 µg/mL (≈ 571 µM)

O=S(=O)(CCC(F)(F)F)N[C@H]1CC[C@H](Nc2ncc3c(N4CCCCC4)n[nH]c3n2)CC1
EC50 (Leishmania donovani [1]): 1.58 µM | solubility kinetic [2]: 46 µM (≈ 21.9 µg/mL) | chromatographic logD [6]: 4.4

CC(C)CC(=O)c1sc(NC2CCCCC2)nc1N
EC50 (Leishmania donovani [8]): 50.1 µM

CC(C)CS(=O)(=O)N[C@H]1CC[C@H](Nc2ncc3c(N4CCOCC4)n[nH]c3n2)CC1
EC50 (Leishmania donovani [1]): 0.501 µM | EC50 (THP-1): > 50.1 µM | CLH [4]: 0.9 mL/min/g | EC50 (HepG2): > 100 µM | CLH [5]: 1.8 mL/min/g | solubility kinetic [2]: 328 µM (≈ 144 µg/mL) | fraction unbound at 0.25 h, 10 ug/ml [9]: 0.37 | fraction unbound at 0.25 h, 10 ug/ml [10]: 0.33 | solubility at 4 h [3]: 9 µg/mL (≈ 20.6 µM) | Activity (Leishmania donovani [11]): 94% | Activity (Leishmania donovani [12]): 36% | Activity (Leishmania donovani [13]): 74% | Activity (Leishmania donovani [14]): 97% | AUC(0-t) at 24 h [15]: 162 ng·h/mL | AUC(0-t) at 24 h [16]: 2960 ng·h/mL | AUC(0-t) at 24 h [17]: 2380 ng·h/mL

O=S(=O)(CCC(F)(F)F)N[C@H]1CC[C@H](Nc2ncc3c(N4CCNCC4)n[nH]c3n2)CC1
EC50 (Leishmania donovani [1]): 31.6 µM | solubility kinetic [2]: 346 µM (≈ 165 µg/mL) | chromatographic logD [6]: 1.6

O=S(=O)(CCC(F)(F)F)N[C@H]1CC[C@H](Nc2ncc3c(-c4ccccn4)n[nH]c3n2)CC1
EC50 (Leishmania donovani [1]): 0.501 µM | EC50 (THP-1): 50.1 µM | CLH [4]: 0.6 mL/min/g | EC50 (HepG2): > 100 µM | CLH [5]: < 0.5 mL/min/g | solubility kinetic [2]: 8 µM (≈ 3.76 µg/mL) | fraction unbound at 0.25 h, 10 ug/ml [9]: 0.13 | fraction unbound at 0.25 h, 10 ug/ml [10]: 0.08 | AUC(0-t) at 24 h [18]: 17400 ng·h/mL | Cmax [19]: 1910 ng/mL | CL/F [20]: 4 mL/min/kg | Vdss [21]: 0.9 L/kg | bioavailability [22]: 44% | solubility at 4 h [3]: < 1 µg/mL | pKa [7]: 3.2 | Activity (Leishmania donovani [23]): 85% | Papp [24]: 44 ×10⁻⁶ cm/s

CC1COCCN1c1n[nH]c2nc(N[C@H]3CC[C@H](NS(=O)(=O)CCC(F)(F)F)CC3)ncc12 (stereo in doubt; 36)
pEC50 (Leishmania donovani [1]): 5.6 | solubility kinetic [2]: ≥ 310 µM | solubility at 4 h [3]: 88 µg/mL (≈ 179 µM)

C[C@@H]1CN(c2n[nH]c3nc(N[C@H]4CC[C@H](NS(=O)(=O)CCC(F)(F)F)CC4)ncc23)CCO1
EC50 (Leishmania donovani [1]): 5.01 µM | solubility kinetic [2]: 52 µM (≈ 25.6 µg/mL) | solubility at 4 h [3]: 23 µg/mL (≈ 46.8 µM)

O=S(=O)(CCC(F)(F)F)N[C@H]1CC[C@H](Nc2ncc3c(N4CCCC4)n[nH]c3n2)CC1
EC50 (Leishmania donovani [1]): 2 µM | solubility kinetic [2]: 12 µM (≈ 5.54 µg/mL) | chromatographic logD [6]: 4

COc1nc(N[C@H]2CC[C@H](NS(=O)(=O)CC3CCCO3)CC2)nc2[nH]nc(N3CCOCC3)c12 (stereo in doubt; 35)
EC50 (Leishmania donovani [1]): 6.31 µM | Kinetic_solubility [2]: 421 µM | solubility [3]: 208 µg/mL (≈ 420 µM)
